Entries after “also recorded” stand apart in the source; their conditions may differ. Blank lines part the entries; values can stand above or below the molecule they belong to.
Key:
[1] = target: T1, recombinant HMGCR protein (Homo sapiens, UniProt P04035); assay: HMG-CoA reductase activity assay; type: biochemical
T1 sequence (P04035 426-888 limits assumed): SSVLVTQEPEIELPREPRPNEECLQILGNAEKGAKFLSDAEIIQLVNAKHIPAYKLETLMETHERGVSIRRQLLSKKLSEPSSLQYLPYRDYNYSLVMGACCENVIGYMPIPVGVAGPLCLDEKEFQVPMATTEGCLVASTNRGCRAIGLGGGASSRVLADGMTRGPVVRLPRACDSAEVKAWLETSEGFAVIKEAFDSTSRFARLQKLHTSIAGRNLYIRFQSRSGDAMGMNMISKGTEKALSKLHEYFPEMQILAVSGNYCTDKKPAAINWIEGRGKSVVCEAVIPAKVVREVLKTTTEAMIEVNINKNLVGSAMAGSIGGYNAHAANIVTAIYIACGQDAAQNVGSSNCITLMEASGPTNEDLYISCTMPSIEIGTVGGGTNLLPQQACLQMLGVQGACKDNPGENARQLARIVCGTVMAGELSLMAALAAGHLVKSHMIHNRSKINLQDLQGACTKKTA

[2] = Chemical stability in saline; type: physicochemical; conditions: pH 7.4, 37 °C, 24 h
HMGCR [3] = target: T2, HMGCR (Homo sapiens, UniProt P04035); assay: Western blot of HMGCR level in HepG2 cells; type: cell-based
T2 sequence (P04035 1-888): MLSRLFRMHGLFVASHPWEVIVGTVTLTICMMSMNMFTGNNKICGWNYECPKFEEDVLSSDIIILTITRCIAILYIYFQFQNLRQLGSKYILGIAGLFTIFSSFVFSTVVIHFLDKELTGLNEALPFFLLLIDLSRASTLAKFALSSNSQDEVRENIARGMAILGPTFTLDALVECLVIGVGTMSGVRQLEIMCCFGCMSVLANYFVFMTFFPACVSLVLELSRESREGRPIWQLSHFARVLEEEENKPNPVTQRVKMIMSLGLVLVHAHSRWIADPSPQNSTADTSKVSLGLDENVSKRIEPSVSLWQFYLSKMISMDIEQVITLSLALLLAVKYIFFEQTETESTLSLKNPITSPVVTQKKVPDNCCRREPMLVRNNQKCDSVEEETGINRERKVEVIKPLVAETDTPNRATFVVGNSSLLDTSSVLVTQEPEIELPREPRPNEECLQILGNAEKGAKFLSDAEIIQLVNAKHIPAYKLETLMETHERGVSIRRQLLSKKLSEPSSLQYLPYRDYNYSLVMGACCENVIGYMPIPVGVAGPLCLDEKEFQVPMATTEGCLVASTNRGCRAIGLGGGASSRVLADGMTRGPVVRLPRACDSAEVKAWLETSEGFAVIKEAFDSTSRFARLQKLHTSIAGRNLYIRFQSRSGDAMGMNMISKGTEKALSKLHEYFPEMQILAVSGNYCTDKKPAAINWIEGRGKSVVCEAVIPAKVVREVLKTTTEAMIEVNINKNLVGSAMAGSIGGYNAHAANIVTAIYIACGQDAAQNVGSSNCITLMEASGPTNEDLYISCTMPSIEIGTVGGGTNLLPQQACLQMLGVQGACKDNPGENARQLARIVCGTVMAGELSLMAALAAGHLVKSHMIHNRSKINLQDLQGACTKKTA

[4] = In vitro metabolic stability in mouse liver microsomes; type: in vitro ADME; conditions: for half-life at 1 μmol/L: pH 7.4
Summary of the method: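 Mouse liver microsomes (0.5 mg/mL) were incubated with the test compound (1 μmol/L) and an NADPH regeneration system in phosphate buffer (1.0 mmol/L EDTA), pH 7.4. The reaction was started with NADPH and quenched at 5, 15, 30 and 45 min with acetonitrile plus internal standard. Samples were centrifuged, diluted in water and quantified by LC–MS/MS. t1/2 and CLint are means of duplicates.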

[5] = test system: MFD-induced hypercholesterolemia; assay: MFD-induced mouse model of hypercholesterolemia; type: in vivo, C57BL/6 mice; conditions: MFD mice
Summary of the method: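 Male C57BL/6 mice (20–24 g) were fed medium-fat diet (12% fat, 0.5% sodium cholate, 1.25% cholesterol) with 3 weeks' induction. Survival, body weight and food intake were logged weekly. Sixteen hours post-dose, retro-orbital serum TC, LDL-C and TG were measured on an automated analyser (one-way ANOVA, mean ± SD).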

HMGCR [6] = target: T3, HMGCR (Mus musculus, UniProt Q01237); assay: Hepatic HMGCR level by Western blot in MFD-fed mice; type: in vivo, C57BL/6 mice; conditions: 20 mg/kg p.o. once daily 5 weeks, 16 h after final gavage
T3 sequence (Q01237 1-887): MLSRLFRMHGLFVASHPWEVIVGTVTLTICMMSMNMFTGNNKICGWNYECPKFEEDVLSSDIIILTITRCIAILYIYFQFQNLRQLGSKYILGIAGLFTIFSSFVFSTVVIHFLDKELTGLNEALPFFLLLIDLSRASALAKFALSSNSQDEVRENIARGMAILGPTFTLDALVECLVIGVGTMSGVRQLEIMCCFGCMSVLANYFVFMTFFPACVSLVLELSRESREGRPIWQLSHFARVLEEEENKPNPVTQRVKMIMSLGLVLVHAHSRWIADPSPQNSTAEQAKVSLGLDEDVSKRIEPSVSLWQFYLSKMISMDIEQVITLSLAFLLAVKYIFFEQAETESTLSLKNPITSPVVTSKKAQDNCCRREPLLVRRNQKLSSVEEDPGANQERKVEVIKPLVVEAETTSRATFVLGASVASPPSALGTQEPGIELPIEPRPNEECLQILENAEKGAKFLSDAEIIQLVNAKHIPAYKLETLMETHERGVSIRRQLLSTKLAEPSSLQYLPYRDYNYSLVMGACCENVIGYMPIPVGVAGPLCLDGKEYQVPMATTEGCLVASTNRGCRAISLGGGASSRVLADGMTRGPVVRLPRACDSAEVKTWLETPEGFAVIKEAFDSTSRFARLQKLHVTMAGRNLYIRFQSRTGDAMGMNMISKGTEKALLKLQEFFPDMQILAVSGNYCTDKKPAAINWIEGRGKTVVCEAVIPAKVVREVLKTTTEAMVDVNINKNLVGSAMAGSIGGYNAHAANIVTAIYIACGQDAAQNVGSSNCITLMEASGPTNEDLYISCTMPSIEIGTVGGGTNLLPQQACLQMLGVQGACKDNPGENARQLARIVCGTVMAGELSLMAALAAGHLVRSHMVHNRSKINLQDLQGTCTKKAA

[7] = previously reported in mice ref 53; cited from earlier work

- IC50 [1]: 1250 nM
SMILES: C[C@H]1C=C2C=C[C@H](C)[C@H](CC[C@@H]3C[C@@H](O)CC(=O)O3)[C@H]2[C@@H](OC(=O)NCCCOCCOCCOCCCNc2cccc3c2C(=O)N(C2CCC(=O)NC2=O)C3=O)C1 (stereo partly drawn) [Compound 16a, (1S,3R,7S,8S,8aR)-8-(2-((2R,4R)-4-Hydroxy-6-oxotetrahydro-2H-pyran-2-yl)ethyl)-3,7-dimethyl-1,2,3,7,8,8a-hexahydronaphthalen-1-yl (3-(2-(2-(3-((2-(2,6-dioxopiperidin-3-yl)-1,3-dioxoisoindolin-4-yl)amino)propoxy)ethoxy)ethoxy)propyl)carbamate]

- IC50 [1]: 1880 nM
- Chemical stability (decomposition) [2]: over half decomposition
SMILES: C[C@H]1C=C2C=C[C@H](C)[C@H](CC[C@@H]3C[C@@H](O)CC(=O)O3)[C@H]2[C@@H](OC(=O)NCCOCCOCCNc2cccc3c2C(=O)N(C2CCC(=O)NC2=O)C3=O)C1 (stereo partly drawn) [Compound 16b, (1S,3R,7S,8S,8aR)-8-(2-((2R,4R)-4-Hydroxy-6-oxotetrahydro-2H-pyran-2-yl)ethyl)-3,7-dimethyl-1,2,3,7,8,8a-hexahydronaphthalen-1-yl (2-(2-(2-((2-(2,6-dioxopiperidin-3-yl)-1,3-dioxoisoindolin-4-yl)amino)ethoxy)ethoxy)ethyl)carbamate]

- IC50 [1]: 2490 nM
SMILES: C[C@H]1C=C2C=C[C@H](C)[C@H](CC[C@@H]3C[C@@H](O)CC(=O)O3)[C@H]2[C@@H](OC(=O)NCCCNc2cccc3c2C(=O)N(C2CCC(=O)NC2=O)C3=O)C1 (stereo partly drawn) [Compound 16c, (1S,3R,7S,8S,8aR)-8-(2-((2R,4R)-4-Hydroxy-6-oxotetrahydro-2H-pyran-2-yl)ethyl)-3,7-dimethyl-1,2,3,7,8,8a-hexahydronaphthalen-1-yl (3-((2-(2,6-dioxopiperidin-3-yl)-1,3-dioxoisoindolin-4-yl)amino)propyl)carbamate]

- IC50 [1]: 1560 nM
SMILES: Cc1ncsc1-c1ccc(CNC(=O)[C@@H]2C[C@@H](O)CN2C(=O)[C@@H](NC(=O)CCCCCCCNC(=O)O[C@H]2C[C@@H](C)C=C3C=C[C@H](C)[C@H](CC[C@@H]4C[C@@H](O)CC(=O)O4)[C@H]32)C(C)(C)C)cc1 [Compound 21a, (1S,3R,7S,8S,8aR)-8-(2-((2R,4R)-4-Hydroxy-6-oxotetrahydro-2H-pyran-2-yl)ethyl)-3,7-dimethyl-1,2,3,7,8,8a-hexahydronaphthalen-1-yl (8-(((S)-1-((2S,4R)-4-hydroxy-2-((4-(4-methylthiazol-5-yl)benzyl)carbamoyl)pyrrolidin-1-yl)-3,3-dimethyl-1-oxobutan-2-yl)amino)-8-oxooctyl)carbamate]

SMILES: Cc1ncsc1-c1ccc(CNC(=O)[C@@H]2C[C@@H](O)CN2C(=O)[C@@H](NC(=O)CCCCCCCCCCNC(=O)O[C@H]2C[C@@H](C)C=C3C=C[C@H](C)[C@H](CC[C@@H]4C[C@@H](O)CC(=O)O4)[C@H]32)C(C)(C)C)cc1 [Compound 21b, (1S,3R,7S,8S,8aR)-8-(2-((2R,4R)-4-Hydroxy-6-oxotetrahydro-2H-pyran-2-yl)ethyl)-3,7-dimethyl-1,2,3,7,8,8a-hexahydronaphthalen-1-yl (11-(((S)-1-((2S,4R)-4-hydroxy-2-((4-(4-methylthiazol-5-yl)benzyl)carbamoyl)pyrrolidin-1-yl)-3,3-dimethyl-1-oxobutan-2-yl)amino)-11-oxoundecyl)carbamate]
- IC50 [1]: 1320 nM
- Dmax at 1 µM (HMGCR [3]; HepG2, read-out: maximum degradation (Dmax)): 56%
- half-life at 1 μmol/L ([4]; mouse, liver microsomes): 4.18 min
- CLint scaled at 1 μmol/L ([4]; mouse, liver microsomes, pH 7.4, CLint (mL/min/kg), mouse liver microsomes, mean of duplicate): 416 mL/min/kg
- Serum total cholesterol (TC), LDL-C and triglyceride (TG) ([5]; 20 mg/kg p.o. once daily, 5 weeks): moderate decrease
- Serum TC and cholesteryl esters ([5]; 60 mg/kg p.o. once daily, 5 weeks): significantly reduced to lower levels
- Hepatic TC and TG ([5]; 20 or 60 mg/kg p.o. once daily, 5 weeks): reduced hepatic TC and TG in a dose-dependent manner
- Tolerability (body weight and food intake) ([5]; oral once a day for 5 weeks): well tolerated; also recorded: no apparent change of body weight and food intake
- Steatosis and lipid deposition in liver sections (H&E, oil red O) ([5]; p.o. once daily, 5 weeks): ameliorated MFD-induced steatosis and lipid deposition
- Hepatic HMGCR level (HMGCR [6]): robust HMGCR degradation

- CLint ([4]; mouse liver microsomes, mean of duplicate): 7516 mL/min/kg
- half-life at 1 μmol/L ([4]; mouse, liver microsomes): 0.73 min
- Hepatic HMGCR level (HMGCR [6]): retained high HMGCR level
SMILES: CC[C@H](C)C(=O)O[C@H]1C[C@@H](C)C=C2C=C[C@H](C)[C@H](CC[C@@H]3C[C@@H](O)CC(=O)O3)[C@H]21 [Lovastatin, lovastatin, reference compound]
- Effect on HMGCR expression (HMGCR [3]; HepG2 cells, range of concentrations (0.1, 1, 3, 10 μmol/L), 16 h): remarkably upregulated HMGCR in a dose-dependent manner
- Tmax [7]: 120 min

SMILES: CC[C@H](C)C(=O)O[C@H]1C[C@@H](C)C=C2C=C[C@H](C)[C@H](CC[C@@H](O)C[C@@H](O)CC(=O)O)[C@H]21 [lovastatin acid]
- Tmax [7]: 90 min

Reference: PMC8148065 (Acta Pharmaceutica Sinica. B, 2020)
